ChEMBL document CHEMBL2040845, “Discovery of novel sulfonated small molecules that inhibit vascular tube formation” (Bioorg Med Chem Lett, 2012)
Calls of active or inactive are those of the source. The rule behind the calls is not given here.

Columns and labels:
Format in all cases: functional
Bos taurus [1] = species: Bos taurus; assay: Antiangiogenic activity against BLMVEC grown on RGF-BME assessed as inhibition of tube formation at 100 uM after 16 hrs by calcein staining-based microscopy
Summary of the method: (§1)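 1×10^5 BLMVEC premixed with test compound in MCDB-131 medium, then added to matrigel in duplicate wells. Wells received 100 μM compound. Controls were untreated wells and sulforaphane. Plates were incubated 16 hrs at 37 °C and cells were imaged by microscopy. Inhibition was scored from network morphology: branching and interconnection of tubes versus dispersed cells or short, unconnected tubes.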

Endothelial cell = assay: Antiangiogenic activity against BLMVEC grown on RGF-BME assessed as dispersed endothelial cells at 100 uM after 16 hrs by calcein staining-based microscopy; settings: Bos taurus; summary of the method: as §1
Bos taurus [2] = species: Bos taurus; assay: Antiangiogenic activity against BLMVEC grown on RGF-BME assessed as formation of small cell clumps at 100 uM after 16 hrs by calcein staining-based microscopy; summary of the method: as §1
Bos taurus [3] = species: Bos taurus; assay: Antiangiogenic activity against BLMVEC grown on RGF-BME assessed as inhibition of tube-like network formation at 100 uM after 16 hrs by calcein staining-based microscopy; summary of the method: as §1
Bos taurus [4] = species: Bos taurus; assay: Antiangiogenic activity against BLMVEC grown on RGF-BME assessed as inhibition of branching at 100 uM after 16 hrs by calcein staining-based microscopy; summary of the method: as §1

Row | Structure (SMILES) | inhibition (Bos taurus [1]) | Activity (Endothelial cell) | Activity (Bos taurus [2]) | inhibition (Bos taurus [3]) | inhibition (Bos taurus [4])
1 | O=C(c1cc(OS(=O)(=O)O)c(OS(=O)(=O)O)c(OS(=O)(=O)O)c1)N1CCc2cc(OS(=O)(=O)O)c(OS(=O)(=O)O)cc2C1 | inactive | inactive | inactive | inactive | inactive
2 | O=c1c(OS(=O)(=O)O)c(-c2ccc(OS(=O)(=O)O)cc2OS(=O)(=O)O)oc2ccc(OS(=O)(=O)O)cc12 | inactive | inactive | inactive | inactive | inactive
3 | O=C1c2c(cc(OS(=O)(=O)O)cc2OS(=O)(=O)O)O[C@@H](c2ccc(OS(=O)(=O)O)c(OS(=O)(=O)O)c2)[C@H]1OS(=O)(=O)O | inactive | inactive | inactive | inactive | inactive
4 | O=C1c2c(cc(OS(=O)(=O)O)cc2OS(=O)(=O)O)O[C@@H](c2ccc(OS(=O)(=O)O)c(OS(=O)(=O)O)c2)[C@@H]1OS(=O)(=O)O | inactive | inactive | inactive | inactive | inactive
5 | O=c1cc(-c2ccc(OS(=O)(=O)O)cc2)oc2cc(OS(=O)(=O)O)cc(OS(=O)(=O)O)c12 | Active | Active | Active | Active | –
6 | CCOC(=O)[C@@H]1Cc2cc(OS(=O)(=O)O)c(OS(=O)(=O)O)cc2CN1C(=O)c1cc(OS(=O)(=O)O)c(OS(=O)(=O)O)c(OS(=O)(=O)O)c1 | inactive | inactive | inactive | inactive | inactive
7 | O=C(c1ccc(OS(=O)(=O)O)c(OS(=O)(=O)O)c1)N1CCc2cc(OS(=O)(=O)O)c(OS(=O)(=O)O)cc2C1 | inactive | inactive | inactive | inactive | inactive
8 | O=c1c(OS(=O)(=O)O)c(-c2ccccc2OS(=O)(=O)O)oc2ccccc12 | Active | Active | Active | Active | –
9 | O=c1c(OS(=O)(=O)O)c(-c2ccc(OS(=O)(=O)O)c(OS(=O)(=O)O)c2)oc2cc(OS(=O)(=O)O)ccc12 | inactive | inactive | inactive | inactive | inactive
10 | O=c1cc(-c2ccc(OS(=O)(=O)O)c(OS(=O)(=O)O)c2)oc2cc(OS(=O)(=O)O)cc(OS(=O)(=O)O)c12 | Active | Active | Active | Active | –
11 | O=C(CCc1ccc(OS(=O)(=O)O)cc1)c1c(OS(=O)(=O)O)cc(OS(=O)(=O)O)cc1OS(=O)(=O)O | Active | Active | Active | Active | –
12 | C[C@]12CC[C@@H]3c4ccc(OS(=O)(=O)O)cc4CC[C@H]3[C@@H]1CC[C@@H]2O | Active | Active | Active | Active | –
13 | CCOC(=O)[C@@H]1Cc2cc(OS(=O)(=O)O)c(OS(=O)(=O)O)cc2CN1C(=O)c1ccc(OS(=O)(=O)O)c(OS(=O)(=O)O)c1 | inactive | inactive | inactive | inactive | inactive
14 | O=c1c(OS(=O)(=O)O)c(-c2ccc(OS(=O)(=O)O)c(OS(=O)(=O)O)c2)oc2cc(OS(=O)(=O)O)cc(OS(=O)(=O)O)c12 | inactive | inactive | inactive | inactive | inactive
